Measured values from ChEMBL document CHEMBL1255395, “Laninamivir prodrug CS-8958, a long-acting neuraminidase inhibitor, shows superior anti-influenza virus activity after a single administration” (Antimicrob Agents Chemother, 2010).
Calls of active or inactive are those of the source.

What was measured:
[1] = tested on: Influenza A virus; experiment: Antimicrobial activity against oseltamivir-sensitive influenza A virus (A/Yokohama/67/2006 (H1N1)) clone 1 infected in BALB/c mouse assessed as reduction in viral titer in lung at 0.080 mg/kg, itn administered 13 hrs post infection measured after 37 hrs post infection; format: functional, organism-based; set-up: dose 0.08 mg/kg
Method in brief: (§1)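 Female BALB/c mice infected intranasally with A/Yokohama/67/2006 clone 1. From 13 hpi they received either a single intranasal dose (0.057 or 0.17 μmol/kg) or 1.0 or 10 mg/kg oral twice daily. Lung titers measured at 37, 61 and 85 hpi by MDCK plaque assay, log10 PFU/lungs (n = 3). Detection limit 2.4.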

[2] = tested on: Influenza A virus; experiment: Antimicrobial activity against Influenza A virus (A/Puerto Rico/8/34(H1N1)) infected in BALB/c mouse assessed as increase in mouse survival at 0.017 mg/kg, itn administered 11 hrs post infection for 5 days […] infection; format: functional, organism-based; set-up: dose 0.017 mg/kg; details: A/Puerto Rico/8/1934(H1N1)
Method in brief: (§2)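 Female BALB/c mice (5–6 weeks) infected intranasally with A/PR/8/34 at 100 PFU, n = 10 per group. Each mouse got one intranasal dose at 11 hpi plus oral doses twice daily from 11 hpi to 120 hpi. Drug went by one route and saline by the other, all in saline vehicle. Survival was followed daily to day 20 and analysed by Kaplan-Meier with a log-rank test against the saline group.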

[3] = tested on: Influenza A virus; experiment: Antimicrobial activity against Influenza A virus (A/Puerto Rico/8/34(H1N1)) infected in BALB/c mouse assessed as increase in mouse survival at 0.17 mg/kg, itn for 4 days post infection; format: functional, organism-based; set-up: dose 0.17 mg/kg; details: A/Puerto Rico/8/1934(H1N1)
[4] = tested on: Influenza A virus; experiment: Antimicrobial activity against Influenza A virus (A/Puerto Rico/8/34(H1N1)) infected in BALB/c mouse assessed as reduction in viral titer in lung at 0.027 mg/kg, itn after 11 hrs post infection; format: functional, organism-based; set-up: dose 0.027 mg/kg; details: A/Puerto Rico/8/1934(H1N1), TDE = time-dependent effect
Method in brief: (§3)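 BALB/c mice infected intranasally with A/PR/8/34 at 30 PFU. Oral drug was given twice daily from 11 hpi with intranasal saline at 11 hpi, or a single intranasal dose at 11 hpi with oral saline on the same schedule. Lungs (n = 3) were harvested at 35, 59 and 83 hpi. Titers were measured by MDCK plaque assay, log10 PFU/lungs.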

[5] = tested on: Influenza A virus; experiment: Antimicrobial activity against Influenza A virus (A/Puerto Rico/8/34(H1N1)) infected in BALB/c mouse assessed as increase in mouse survival at 0.095 mg/kg, itn administered for 7 days before infection; format: functional, organism-based; set-up: dose 0.095 mg/kg; details: A/Puerto Rico/8/1934(H1N1)
[6] = tested on: Influenza A virus; experiment: Antimicrobial activity against Influenza A virus (A/Puerto Rico/8/34(H1N1)) infected in BALB/c mouse assessed as increase in mouse survival at 0.76 mg/kg, itn administered for 7 days before infection; format: functional, organism-based; set-up: dose 0.76 mg/kg; details: A/Puerto Rico/8/1934(H1N1)
[7] = tested on: Influenza A virus; experiment: Antimicrobial activity against Influenza A virus (A/Puerto Rico/8/34(H1N1)) infected in BALB/c mouse assessed as increase in mouse survival at 0.17 mg/kg, itn for 7 days post infection; format: functional, organism-based; set-up: dose 0.17 mg/kg; details: A/Puerto Rico/8/1934(H1N1)
[8] = tested on: Influenza A virus; experiment: Antimicrobial activity against Influenza A virus (A/Puerto Rico/8/34(H1N1)) infected in BALB/c mouse assessed as increase in mouse survival at 0.37 mg/kg, itn administered for 7 days before infection; format: functional, organism-based; set-up: dose 0.37 mg/kg; details: A/Puerto Rico/8/1934(H1N1)
Method in brief: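 Single intranasal dose in saline (50 μl) given to anesthetized female BALB/c mice 7 days before intranasal infection with A/PR/8/34 at 500 PFU, n = 12. Survival was checked daily to day 20. Groups were compared with saline controls by Kaplan-Meier and log-rank test, with Bonferroni adjustment where needed.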

[9] = tested on: Influenza B virus; experiment: Antimicrobial activity against Influenza B virus (B/Malaysia/2506/2004) infected itn dosed Mustela putorius furo assessed as nasal viral titer treated after 4 hrs post infection measured after 1 day; format: functional, organism-based
Method in brief: (§4)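 Ferrets (600–800 g), seronegative by hemagglutination inhibition, anaesthetized with ketamine/xylazine and infected with B/Malaysia/2506/2004, 1,000 PFU/100 μl. From 4 hpi they received either a single intranasal dose (saline, 0.05 or 0.5 μmol/kg) or 25 mg/kg oral twice daily. Nasal wash titers measured by MDCK plaque assay on days 1, 2 and 3, log10 PFU/ml (n = 5). Undetectable samples entered at the lower limit of detection.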

[10] = tested on: Influenza B virus; experiment: Antimicrobial activity against Influenza B virus (B/Malaysia/2506/2004) infected itn dosed Mustela putorius furo assessed as nasal viral titer treated after 4 hrs post infection measured after 3 days; format: functional, organism-based; method in brief: as §4
[11] = tested on: Influenza A virus; experiment: Antimicrobial activity against Influenza A virus (A/Puerto Rico/8/34(H1N1)) infected in BALB/c mouse assessed as increase in mouse survival at 0.25 mg/kg, itn administered for 7 days before infection; format: functional, organism-based; set-up: dose 0.25 mg/kg; details: A/Puerto Rico/8/1934(H1N1)
[12] = tested on: Influenza A virus; experiment: Antimicrobial activity against Influenza A virus (A/Puerto Rico/8/34(H1N1)) infected in BALB/c mouse assessed as reduction in viral titer in lung at 0.24 mg/kg, itn administered 11 hrs post infection measured after 83 hrs post infection; format: functional, organism-based; set-up: dose 0.24 mg/kg; details: A/Puerto Rico/8/1934(H1N1)
Method in brief: (§5)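 BALB/c mice infected intranasally with A/PR/8/34 at 30 PFU. Intranasal dosing at 0.5 μmol/kg began at 11 hpi, either repeated twice daily or given once followed by twice-daily saline. Lungs (n = 3) were taken at 35, 59 and 83 hpi and homogenized. Titers were measured by MDCK plaque assay as log10 PFU/lungs. Two-way ANOVA and Dunnett test were applied.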

[13] = tested on: Influenza A virus; experiment: Antimicrobial activity against Influenza A virus (A/Puerto Rico/8/34(H1N1)) infected in BALB/c mouse assessed as increase in mouse survival at 0.17 mg/kg, itn for 12 hrs post infection; format: functional, organism-based; set-up: dose 0.17 mg/kg; details: A/Puerto Rico/8/1934(H1N1)
[14] = tested on: Influenza A virus; experiment: Antimicrobial activity against Influenza A virus (A/Puerto Rico/8/34(H1N1)) infected in BALB/c mouse assessed as reduction in viral titer in lung at 0.080 mg/kg, itn after 11 hrs post infection; format: functional, organism-based; set-up: dose 0.08 mg/kg; details: A/Puerto Rico/8/1934(H1N1), TDE = time-dependent effect; method in brief: as §3
[15] = tested on: Influenza A virus; experiment: Antimicrobial activity against Influenza A virus (A/Puerto Rico/8/34(H1N1)) infected in BALB/c mouse assessed as increase in mouse survival at 0.71 mg/kg, itn administered for 7 days before infection; format: functional, organism-based; set-up: dose 0.71 mg/kg; details: A/Puerto Rico/8/1934(H1N1)
[16] = tested on: Influenza A virus; experiment: Antimicrobial activity against Influenza A virus (A/Puerto Rico/8/34(H1N1)) infected in BALB/c mouse assessed as increase in mouse survival at 0.085 mg/kg, itn administered for 7 days before infection; format: functional, organism-based; set-up: dose 0.085 mg/kg; details: A/Puerto Rico/8/1934(H1N1)
[17] = tested on: Influenza B virus; experiment: Antimicrobial activity against Influenza B virus (B/Hong Kong/05/1972) infected in BALB/c mouse assessed as increase in mouse survival at 0.23 mg/kg, itn administered for 7 days before infection; format: functional, organism-based; set-up: dose 0.23 mg/kg
[18] = tested on: Influenza B virus; experiment: Antimicrobial activity against Influenza B virus (B/Hong Kong/05/1972) infected in BALB/c mouse assessed as increase in mouse survival at 0.71 mg/kg, itn administered for 7 days before infection; format: functional, organism-based; set-up: dose 0.71 mg/kg
[19] = tested on: Influenza A virus; experiment: Antimicrobial activity against Influenza A virus (A/Puerto Rico/8/34(H1N1)) infected in BALB/c mouse assessed as increase in mouse survival at 0.017 mg/kg, itn administered 11 hrs post infection for 5 days […] infection measured on day 20; format: functional, A/Puerto Rico/8/1934(H1N1); method in brief: as §2
[20] = tested on: Influenza A virus; experiment: Antimicrobial activity against Influenza A virus (A/Puerto Rico/8/34(H1N1)) infected in BALB/c mouse assessed as increase in mouse survival at 0.17 mg/kg, itn for 1 day post infection; format: functional, organism-based; set-up: dose 0.17 mg/kg; details: A/Puerto Rico/8/1934(H1N1)
[21] = tested on: Influenza B virus; experiment: Antimicrobial activity against Influenza B virus (B/Hong Kong/05/1972)infected in BALB/c mouse assessed as increase in mouse survival at 0.076 mg/kg, itn administered for 7 days before infection; format: functional, organism-based; set-up: dose 0.076 mg/kg
[22] = tested on: Influenza A virus; experiment: Antimicrobial activity against Influenza A virus (A/Puerto Rico/8/34(H1N1)) infected in BALB/c mouse assessed as reduction in viral titer in lung at 0.24 mg/kg, itn administered 11 hrs post infection measured after 59 hrs post infection; format: functional, organism-based; set-up: dose 0.24 mg/kg; details: A/Puerto Rico/8/1934(H1N1); method in brief: as §5
[23] = tested on: Influenza A virus; experiment: Antimicrobial activity against oseltamivir-sensitive influenza A virus (A/Yokohama/67/2006 (H1N1)) clone 1 infected in BALB/c mouse assessed as reduction in viral titer in lung at 0.080 mg/kg, itn administered post 13 hrs infection measured after 85 hrs post infection; format: functional, organism-based; set-up: dose 0.08 mg/kg; method in brief: as §1
[24] = tested on: Influenza A virus; experiment: Antimicrobial activity against oseltamivir-sensitive influenza A virus (A/Yokohama/67/2006 (H1N1)) clone 1 infected in BALB/c mouse assessed as reduction in viral titer in lung at 0.080 mg/kg, itn administered 13 hrs post infection measured after 61 hrs post infection; format: functional, organism-based; set-up: dose 0.08 mg/kg; method in brief: as §1
[25] = tested on: Influenza B virus; experiment: Antimicrobial activity against Influenza B virus (B/Malaysia/2506/2004) infected itn dosed Mustela putorius furo assessed as nasal viral titer treated after 4 hrs post infection measured after 2 days; format: functional, organism-based; method in brief: as §4
[26] = tested on: Influenza A virus; experiment: Antimicrobial activity against Influenza A virus (A/Puerto Rico/8/34(H1N1)) infected in BALB/c mouse assessed as increase in mouse survival at 0.18 mg/kg, itn administered for 7 days before infection; format: functional, organism-based; set-up: dose 0.18 mg/kg; details: A/Puerto Rico/8/1934(H1N1)
[27] = tested on: Influenza B virus; experiment: Antimicrobial activity against Influenza B virus (B/Hong Kong/05/1972) infected in BALB/c mouse assessed as increase in mouse survival at 0.23 mg/kg, itn administered for 7 days before infection measured at day 20; format: functional
[28] = tested on: Influenza A virus; experiment: Antimicrobial activity against Influenza A virus (A/Puerto Rico/8/34(H1N1)) infected in BALB/c mouse assessed as reduction in viral titer in lung at 0.24 mg/kg, itn administered 11 hrs post infection measured after 35 hrs post infection; format: functional, organism-based; set-up: dose 0.24 mg/kg; details: A/Puerto Rico/8/1934(H1N1); method in brief: as §5

Measured: Activity

CCCCCCCC(=O)OC[C@@H](O)[C@@H](OC)[C@@H]1OC(C(=O)O)=C[C@H](NC(=N)N)[C@H]1NC(C)=O [LANINAMIVIR OCTANOATE]
30%: [19]
active: [1] | [2] | [3] | [4] tde | [5] | [6] | [7] | [8] | [9] Dose-dependent effect | [10] Dose-dependent effect | [11] | [12] | [13] | [14] tde | [15] | [16] | [17] | [18] | [20] | [21] | [22] | [23] | [24] | [25] Dose-dependent effect | [26] | [28]
82%: [27]
